Results reported in ChEMBL document CHEMBL1131239, “Orally active benzamide antipsychotic agents with affinity for dopamine D2, serotonin 5-HT1A, and adrenergic alpha1 receptors” (J Med Chem, 1998).
pKi: −log10 of the molar value.

Assays:
[1] = biological target: T1, 5-hydroxytryptamine receptor 1A (Rattus norvegicus, UniProt P19327); assay: Compound was evaluated for its binding affinity against 5-hydroxytryptamine 1A receptor from rat cerebral cortex; type: tissue-based
T1 sequence (P19327 whole entry): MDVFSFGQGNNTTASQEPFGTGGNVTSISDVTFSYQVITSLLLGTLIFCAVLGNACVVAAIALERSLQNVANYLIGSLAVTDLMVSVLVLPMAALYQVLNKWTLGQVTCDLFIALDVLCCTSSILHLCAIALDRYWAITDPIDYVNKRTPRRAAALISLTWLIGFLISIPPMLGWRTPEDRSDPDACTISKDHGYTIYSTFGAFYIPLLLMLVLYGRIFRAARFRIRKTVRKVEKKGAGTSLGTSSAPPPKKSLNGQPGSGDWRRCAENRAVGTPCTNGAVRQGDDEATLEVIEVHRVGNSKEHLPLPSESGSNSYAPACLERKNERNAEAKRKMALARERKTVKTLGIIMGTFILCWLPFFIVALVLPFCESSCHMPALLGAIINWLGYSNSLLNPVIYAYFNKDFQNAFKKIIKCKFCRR

[2] = biological target: T2, Adrenergic receptor alpha-1 (Rattus norvegicus, UniProt P15823+P23944+P43140); assay: Binding affinity against Alpha-1 adrenergic receptor from rat cerebral cortex; type: tissue-based
T2 sequence (P15823 whole entry): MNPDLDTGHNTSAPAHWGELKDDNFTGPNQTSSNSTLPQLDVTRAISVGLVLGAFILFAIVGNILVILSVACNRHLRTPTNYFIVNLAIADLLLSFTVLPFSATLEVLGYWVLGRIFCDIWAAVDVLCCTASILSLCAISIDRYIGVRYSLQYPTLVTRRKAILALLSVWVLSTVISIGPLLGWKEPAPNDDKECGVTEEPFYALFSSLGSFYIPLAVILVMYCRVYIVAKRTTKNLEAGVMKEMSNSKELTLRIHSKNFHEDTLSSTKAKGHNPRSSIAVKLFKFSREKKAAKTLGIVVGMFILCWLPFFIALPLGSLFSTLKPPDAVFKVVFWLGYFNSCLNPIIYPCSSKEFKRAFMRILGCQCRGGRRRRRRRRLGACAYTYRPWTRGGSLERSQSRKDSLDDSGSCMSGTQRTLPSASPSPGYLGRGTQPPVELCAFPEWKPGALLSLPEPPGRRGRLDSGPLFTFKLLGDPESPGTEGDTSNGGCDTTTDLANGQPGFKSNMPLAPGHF
T2 sequence (P23944 whole entry): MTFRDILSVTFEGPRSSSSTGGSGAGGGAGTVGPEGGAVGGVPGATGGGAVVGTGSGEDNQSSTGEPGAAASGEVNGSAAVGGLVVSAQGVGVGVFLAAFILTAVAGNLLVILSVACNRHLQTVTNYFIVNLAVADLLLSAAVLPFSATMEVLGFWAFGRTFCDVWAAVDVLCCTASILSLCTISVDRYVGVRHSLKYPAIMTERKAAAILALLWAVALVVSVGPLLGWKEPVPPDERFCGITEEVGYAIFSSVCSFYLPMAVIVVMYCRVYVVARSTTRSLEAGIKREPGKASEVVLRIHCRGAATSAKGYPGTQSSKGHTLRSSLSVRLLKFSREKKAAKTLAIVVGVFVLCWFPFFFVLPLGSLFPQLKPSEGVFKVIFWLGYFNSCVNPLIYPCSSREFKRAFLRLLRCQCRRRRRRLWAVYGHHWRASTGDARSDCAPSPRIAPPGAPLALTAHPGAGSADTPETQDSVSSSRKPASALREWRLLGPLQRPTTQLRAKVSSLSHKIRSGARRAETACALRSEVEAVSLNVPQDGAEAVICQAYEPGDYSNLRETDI
T2 sequence (P43140 whole entry): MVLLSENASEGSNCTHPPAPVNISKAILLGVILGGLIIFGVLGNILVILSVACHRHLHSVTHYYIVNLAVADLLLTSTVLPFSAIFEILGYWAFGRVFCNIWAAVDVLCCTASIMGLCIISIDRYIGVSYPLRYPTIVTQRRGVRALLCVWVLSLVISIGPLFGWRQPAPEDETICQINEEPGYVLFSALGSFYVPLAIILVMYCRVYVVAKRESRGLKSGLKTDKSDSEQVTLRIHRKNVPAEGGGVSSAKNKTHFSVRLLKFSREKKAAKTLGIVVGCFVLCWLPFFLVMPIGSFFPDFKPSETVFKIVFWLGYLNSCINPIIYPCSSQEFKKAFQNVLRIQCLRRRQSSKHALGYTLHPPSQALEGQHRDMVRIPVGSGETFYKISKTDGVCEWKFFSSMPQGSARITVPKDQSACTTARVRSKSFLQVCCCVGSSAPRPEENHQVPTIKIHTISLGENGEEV

Rattus norvegicus [3] = assay: compound was tested for antipsychotic activity by conditioned avoidance response(CAR) assay in rats with a pretreatment period of 30 min upon intra peritoneal administration at a concentration of 1 mg/kg.; type: functional
Summary of the method: (§1)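 Trained rats (N = 4) were run in 1-h sessions on two consecutive days, with the experimenter blind to drug and dose. Fed rats had food and water until placed in the test chambers. Fasted rats had no food overnight before the experiment.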

Rattus norvegicus [4] = assay: compound was tested for antipsychotic activity by conditioned avoidance response(CAR) assay in rats with a pretreatment period of 30 min upon intra peritoneal administration at a concentration of 5 mg/kg.; type: functional
Summary of the method: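 Rat conditioned avoidance test modified from Martin et al. Trained rats (N = 4) were run in 1-h sessions on two consecutive days. Fed animals had food and water until placed in the test chambers. Dosing was ip with 30 min pretreatment, and activity was expressed as percent inhibition at the stated dose.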

Rattus norvegicus [5] = assay: compound was tested for antipsychotic activity by conditioned avoidance response(CAR) assay in rats with a pretreatment period of 60 min upon peroral administration at a concentration of 20 mg/kg.; type: functional; details: route oral; summary of the method: as §1
Rattus norvegicus [6] = assay: Percent catalepsy in male Spargue-Dawley rat at pretreatment time 60 mins and administered ip at dose 50 mg/kg; type: functional; details: route intraperitoneal
Summary of the method: (§2)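 Catalepsy in rats, groups of five per drug treatment, scored blind to drug and dose. Each session included a saline or vehicle negative control and a haloperidol 2 mg/kg positive control. Deaths during the experiment were recorded in the catalepsy column as number dead out of five.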

Rattus norvegicus [7] = assay: compound was tested for antipsychotic activity by conditioned avoidance response(CAR) assay in rats with a pretreatment period of 240 min upon peroral administration; type: functional; details: po; summary of the method: as §1
Rattus norvegicus [8] = assay: compound was tested for antipsychotic activity by conditioned avoidance response(CAR) assay in rats with a pretreatment period of 30 min upon intra peritoneal administration.; type: functional; summary of the method: as §1
Rattus norvegicus [9] = assay: compound was tested for antipsychotic activity by conditioned avoidance response(CAR) assay in rats with a pretreatment period of 60 min upon peroral administration; type: functional; details: po; summary of the method: as §1
Rattus norvegicus [10] = assay: Percent catalepsy in male Spargue-Dawley rat at pretreatment time 60 mins and when administered ip at dose 50 mg/kg (1/5L denotes that one rat out of five died during the course of experiment); type: functional; details: route intraperitoneal
Summary of the method: (§3)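 Catalepsy scored in groups of five rats per drug treatment, with the experimenter blind to drug and dose, in a quiet room. Each session included two control groups: saline (or vehicle) as negative control and haloperidol 2 mg/kg as positive control. Deaths during the experiment were recorded as lethality (e.g., 3/5L) in place of percent catalepsy.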

Rattus norvegicus [11] = assay: compound was tested for antipsychotic activity by conditioned avoidance response(CAR) assay in rats with a pretreatment period of 120 min upon peroral administration; type: functional; details: po; summary of the method: as §1
Rattus norvegicus [12] = assay: compound was tested for antipsychotic activity by conditioned avoidance response(CAR) assay in rats with a pretreatment period of 30 min upon intra peritoneal administration; type: functional; summary of the method: as §1
Rattus norvegicus [13] = assay: compound was tested for antipsychotic activity by conditioned avoidance response(CAR) assay in rats with a pretreatment period of 30 min upon peroral administration; type: functional; details: po; summary of the method: as §1
Rattus norvegicus [14] = assay: Percent catalepsy in male Spargue-Dawley rat at pretreatment time 240 mins and when administered ip at dose 100 mg/kg (3/5L denotes that three rats out of five died during the course of experiment); type: functional; details: route intraperitoneal; summary of the method: as §3
Rattus norvegicus [15] = assay: Percent catalepsy in male Spargue-Dawley rat at pretreatment time 240 mins and when administered ip at dose 50 mg/kg; type: functional; details: route intraperitoneal; summary of the method: as §2
Rattus norvegicus [16] = assay: Percent catalepsy in male Spargue-Dawley rat at pretreatment time 240 mins and when administered po at dose 250 mg/kg; type: functional; summary of the method: as §2
Rattus norvegicus [17] = assay: Percent catalepsy in male Spargue-Dawley rat at pretreatment time 60 mins and when administered ip at dose 50 mg/kg; type: functional; details: route intraperitoneal; summary of the method: as §2
Rattus norvegicus [18] = assay: Percent catalepsy in male Spargue-Dawley rat at pretreatment time 60 mins and when administered po at dose 250 mg/kg; type: functional; summary of the method: as §2
Rattus norvegicus [19] = assay: compound was tested for antipsychotic activity by conditioned avoidance response(CAR) assay in rats with a pretreatment period of 60 min upon peroral administration. Values in brackets indicates 95% confidence limits for ED50; type: functional; details: po
Summary of the method: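 Rats trained in conditioned avoidance were run in a 1-h session on two consecutive days (N = 4). The read-out was reduction of the conditioned response to a disagreeable stimulus. Oral dosing was 60 min before testing. Fed rats had food and water until placed in the test chambers; fasted rats had no food overnight before the experiment.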

Rattus norvegicus [20] = assay: compound was tested for antipsychotic activity by conditioned avoidance response(CAR) assay in rats with a pretreatment period of 60 min upon peroral administration.; type: functional; details: po; summary of the method: as §1
Rattus norvegicus [21] = assay: Percent catalepsy in male Spargue-Dawley rat at pretreatment time 240 mins and administered ip at dose 50 mg/kg; type: functional; details: route intraperitoneal; summary of the method: as §2
Rattus norvegicus [22] = assay: compound was tested for antipsychotic activity by conditioned avoidance response(CAR) assay in rats and pretreatment period of 60 min upon peroral administration; type: functional; details: po; summary of the method: as §1

`CC(=O)N(C)C(=O)c1cccc(CN2CCN(c3ccccc3OC(C)C)CC2)c1` gave a pKi [1] of 8.48, a Ki [2] of 388 nM and an inhibition in vivo at 1 mg/kg (Rattus norvegicus [3]) of -9.6%. It also gave an inhibition in vivo at 5 mg/kg (Rattus norvegicus [4]) of -94.5% and an inhibition in vivo at 20 mg/kg (Rattus norvegicus [5]) of -1.6%.

In the case of `COc1ccccc1N1CCN(Cc2cccc(C(=O)N3CCCCCC3)c2)CC1`, the pKi [1] was 9.34, the Ki [2] was 4.7 nM and the inhibition in vivo at 5 mg/kg (Rattus norvegicus [4]) was -94.6%. For the same compound, the Catalepsy (Rattus norvegicus [6]) was 70%.

`CC(C)Oc1ccccc1C1CCN(Cc2cccc(C(=O)N3CCCCC3)c2)CC1` was tested, and the Ki [2] was 2.2 nM, the ED50 (Rattus norvegicus [7]) was 7.93 mg/kg and the ED50 (Rattus norvegicus [8]) was 0.75 mg/kg. For the same compound, the ED50 (Rattus norvegicus [9]) was 7.69 mg/kg and the Catalepsy (Rattus norvegicus [10]) was 26.3%.

With `CC(C)Oc1ccccc1N1CCN(Cc2cccc(C(=O)N3CCCCCC3)c2)CC1` the pKi [1] was 9.22, the Ki [2] was 2.1 nM and the ED50 (Rattus norvegicus [11]) was 15.4 mg/kg. It also gave an ED50 (Rattus norvegicus [12]) of 0.85 mg/kg, an ED50 (Rattus norvegicus [13]) of 3.32 mg/kg and an ED50 (Rattus norvegicus [9]) of 11.9 mg/kg. It also gave a Catalepsy (Rattus norvegicus [14]) of 0%, a Catalepsy (Rattus norvegicus [15]) of 24.1% and a Catalepsy (Rattus norvegicus [16]) of 15.5%. It also gave a Catalepsy (Rattus norvegicus [17]) of 27.8% and a Catalepsy (Rattus norvegicus [18]) of 32.5%.

`O=C(CCCN1CCC(O)(c2ccc(Cl)cc2)CC1)c1ccc(F)cc1` [HALOPERIDOL] showed an ED50 (Rattus norvegicus [19]) of 0.31 mg/kg.

Work on `CC(C)Oc1ccccc1N1CCN(Cc2cccc(C(=O)N3CCCCC3)c2)CC1` [MAZAPERTINE] yielded an ED50 (Rattus norvegicus [11]) of 26 mg/kg, an ED50 (Rattus norvegicus [13]) of 14.5 mg/kg and an ED50 (Rattus norvegicus [9]) of 3.35 mg/kg. For the same compound, the ED50 (Rattus norvegicus [20]) was 11 mg/kg, the Catalepsy (Rattus norvegicus [21]) was 47.8% and the Catalepsy (Rattus norvegicus [6]) was 32.4%.

`CC(C)Oc1ccccc1N1CCN(Cc2ccc(CN3CCCCC3=O)n2C)CC1` [RWJ-25730] showed an ED50 (Rattus norvegicus [22]) of 34.7 mg/kg.
